Source: PubChem
Compounds with a hit are over-represented: about 5.1% of the library has one in this group of screens.
STAT1 act-1 – activators of IFN-gamma induced STAT1 signaling | NIH 3T3 STAT1-luciferase reporter, luminescence; 100% = IFN-gamma alone, no compound | activation (% of control), % at 5.5 µM | hit rate 2.6% among 200,000 | AID 932;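 active means activation above the screen-wide mean activation plus 3 SD, cut at about 130% in these data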;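 further: raw ratio to IFN-gamma control signal so 100% means no change and 0% no light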
STAT1 blocker – inhibitors of IFN-gamma induced STAT1 signaling; NIH 3T3 STAT1-luciferase reporter, luminescence; inhibition, % at 5.5 µM; hit rate 0.35% among 200,000;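 active means inhibition above a set limit, the mean inhibition across all tested compounds plus 3 SD, cut at about 34% in these data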;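 further: 0% = IFN-gamma with DMSO and 100% = IFN-gamma with 300 µM nifuroxazide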
NF-kB neuron act – compounds increasing NF-kB expression in human neuronal cells | hit rate 1.6% among 190,000 | fold change at 12.5 µM | NF-kB reporter expression; active compounds read high; in the data active means fold change above about 3.3
STAT3 blocker – inhibitors of IL-6 induced STAT3 signaling. U3A cells, IL-6 STAT3-luciferase reporter, luminescence; host cell line lacks STAT1. inhibition, % at 5.5 µM. hit rate 0.89% among 190,000;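 active means inhibition above the mean inhibition across all screened compounds plus 3 SD, cut at about 44% in these data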;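 further: 0% = DMSO only wells and 100% = 100 µM nifuroxazide control wells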
APP 5'UTR act – activates APP 5'UTR luciferase reporter | hit rate 1% among 190,000 | activation, % at 2 µM | SH-SY5Y APP 5'UTR luciferase reporter, luminescence; zero percent = DMSO vehicle wells;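 active means activation above a set limit, based on mean plus 3 SD of controls, cut at about 140% in these data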
STAT3 act-1 – increases IL-6 driven STAT3 reporter signal; U3A cells, IL-6 STAT3-luciferase reporter, luminescence; 100% = signal with IL-6 EC80 alone; activation (% of control), % at 5.6 µM; hit rate 0.91% among 190,000;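 active means activation above the screen-wide mean of compound activation plus 3 SD, cut at about 130% in these data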;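 further: 0% = background luminescence of wells with medium and substrate only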
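System – human U3A cells carrying STAT3-luciferase construct · Probe or stimulus – Interleukin-6, 33 ng/mL · Schedule – compound 1 h, then IL-6 6 h at 37 °C · Signal – luminescence from STAT3-driven luciferase reporter · Evaluation – percent of IL-6-only median luminescence · Benchmarks – IL-6-only high control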
STAT3 act-2 – confirmation of STAT3 signaling activators. shares compounds with STAT3 act-1. U3A STAT3-luciferase reporter, IL-6 potentiation, luminescence; U3A cells lack STAT1; 100 means same as IL-6 alone. potentiation (% of control), % at 5.7 µM. hit rate 64% among 1,200. AID 1267;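 active means percent activation of the STAT3 luciferase reporter above a set limit taken from the earlier primary screen, cut at about 130% in these data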;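 further: 0% = background signal of medium plus substrate and 100% = median of IL-6 with DMSO wells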
NFkB act STAT3ct – counter-screen for STAT3 activators: NF-kappaB activation | activation (% of control), % at 5.7 µM | human cells, NF-kappaB reporter activation | shares compounds with STAT3 act-1 | hit rate 11% among 1,200; in the data active means activation above about 120%;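 further: reporter induced by TNF-alpha stimulation; 100% = median of stimulated DMSO wells and 0% = no signal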
STAT1 act-2 – activates STAT1, counter-screen to STAT3 activators. shares compounds with STAT3 act-1. NIH 3T3 STAT1-luciferase reporter, IFN-gamma, luminescence. activation (% of control), % at 5.7 µM. hit rate 13% among 1,200. AID 1318;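 active means activation above the solvent-only control well mean plus 3 SD, set per screening run, cut at about 120% in these data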;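 further: 100% = IFN-gamma with DMSO median signal so 100% means no change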
The depositor's hits bear a star; . = no result given.

SMILES	STAT1 act-1	STAT1 blocker	NF-kB neuron act	STAT3 blocker	APP 5'UTR act	STAT3 act-1	STAT3 act-2	NFkB act STAT3ct	STAT1 act-2
CCOC(=O)c1cc2c(C)nn(-c3ccccc3)c2s1	112	-13	.	-54	-5	148*	131	105	110
O=C(Cc1ccccc1)c1nc2ccccc2s1	108	-9	1.5	-36	30	143*	164*	128*	128*
O=c1oc2ccccc2cc1-c1nc(-c2cccs2)cs1	113	-20	1.3	-70	.	159*	117	116	116
COc1cccc(C(=O)OCC(=O)c2c[nH]c3ccccc23)c1O	103	-4	1.3	-50	25	144*	138*	114	94
COc1ccc(C(C[N+](=O)[O-])c2c(C)[nH]c3ccccc23)cc1OC (stereo not given)	86	15	1.1	-48	0	138*	111	102	95
Cc1cc(C)nc(/N=C(\N)Nc2ccc(OCc3ccccc3)cc2)n1	95	4	0.79	26	-6	81	.	.	.
COC(=O)C1=C(C)OC(N)=C(C#N)C1c1cc2cc(C)ccc2nc1Cl (stereo not given)	94	5	1.3	8	-2	97	.	.	.
CC(Oc1ccc(F)cc1)C(=O)Nc1ccc2ccccc2c1 (stereo not given)	106	-6	1.3	-37	.	139*	136*	103	109
Cc1nn(C)c(C(=O)N2CCc3ccccc32)c1Cl	90	11	.	-48	-9	144*	113	102	93
Cc1cccc2nc(CSc3nc4ccccc4[nH]3)cn12	111	-11	1.3	13	6	91	.	.	.
O=c1/c(=C\c2cccn2-c2ccccc2)sc2nc3ccccc3n12	108	-8	0.67	8	75	99	.	.	.
Cc1cccc(C)c1NC(=O)CN(C)CC(=O)Nc1cc(Cl)ccc1C#N	90	11	0.92	-39	-1	138*	125	103	95
CN1/C(=C\C=Nc2ccc3ccccc3c2)C(C)(C)c2ccccc21	92	8	0.4	-43	15	148*	119	105	94
Cc1cc(C)n2cc(CSCc3ccco3)nc2n1	92	9	1.2	0	19	102	.	.	.
CCc1nnc(NC(=O)C2Cc3ccccc3CN2S(=O)(=O)c2c(C)c(C)cc(C)c2C)s1 (stereo not given)	100	0	1.2	1	10	98	.	.	.
O=C(CCc1ccc(S(=O)(=O)NCc2ccccc2)cc1)NCC1CCCO1 (stereo not given)	105	-6	0.91	10	9	94	.	.	.
O=C(CCc1ccc(S(=O)(=O)N2CCOCC2)cc1)OCc1nc2ccccc2s1	120	-22	1.6	-44	24	142*	147*	122*	136*
COc1ccc(-c2ccc(/C=C3/C(=N)N4C(C)=CSC4=NC3=O)o2)c([N+](=O)[O-])c1	106	-7	1	4	0	104	.	.	.
CCCN(CCC)C(=O)Cn1c2ccccc2c2nc(=O)cc(C)n21	85	16	1.1	-65	-14	165*	161*	105	90
O=C(Nc1nccs1)c1cnccn1	96	4	1.3	8	11	97	.	.	.
C/C(=N\NC(=O)c1cc(C(C)(C)C)[nH]n1)C12CC3CC(CC(C3)C1)C2	99	-1	1.3	-11	17	113	.	.	.
CS(=O)(=O)c1ccc(Sc2nc3ccccc3s2)c([N+](=O)[O-])c1	104	-4	0.62	-63	-19	147*	118	104	110
N#C/C(=C\c1ccco1)Sc1nc2ccccc2s1	104	-4	1.2	-45	0	138*	122	107	103
Cc1nc(/N=C(\N)NC(=O)c2ccccc2)nc2ccccc12	102	-2	0.98	-78	15	177*	168*	121*	116
